Experimental data published in ChEMBL document CHEMBL3233005 (Bioorg Med Chem Lett, 2014).

Key:
[1] = biological target: T1, Aromatase (Homo sapiens, UniProt P11511); assay: Inhibition of human aromatase using androstenedione as substrate assessed as remaining estrone level at 10 uM after 30 mins by LC-MS/MS analysis relative to control; conditions: 0.5 h, read-out: Activity
T1 sequence (P11511 whole entry): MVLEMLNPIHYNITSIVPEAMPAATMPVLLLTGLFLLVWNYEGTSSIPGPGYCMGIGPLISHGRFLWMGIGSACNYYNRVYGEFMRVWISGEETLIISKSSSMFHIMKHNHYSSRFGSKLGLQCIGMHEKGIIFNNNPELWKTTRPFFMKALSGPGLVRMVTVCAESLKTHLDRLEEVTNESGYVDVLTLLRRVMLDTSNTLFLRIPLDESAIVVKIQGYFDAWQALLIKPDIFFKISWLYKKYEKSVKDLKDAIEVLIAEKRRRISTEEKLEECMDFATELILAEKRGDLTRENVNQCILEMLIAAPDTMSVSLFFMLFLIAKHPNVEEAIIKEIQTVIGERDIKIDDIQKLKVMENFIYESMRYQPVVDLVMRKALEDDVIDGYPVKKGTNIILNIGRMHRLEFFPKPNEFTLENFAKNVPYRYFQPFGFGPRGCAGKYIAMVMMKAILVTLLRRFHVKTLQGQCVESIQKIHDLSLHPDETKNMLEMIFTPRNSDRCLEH
In short: (§1)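 cDNA-expressed human CYP19A1 supersomes at 0.05 mg/mL, with 1 µM androstenedione, 3.3 mM MgCl2 and an NADPH-generating system (glucose-6-phosphate, β-NADP+, glucose-6-phosphate dehydrogenase) in 0.1 M potassium phosphate, pH 7.4. Incubated 30 min at 37 °C, stopped with ethyl acetate plus cortisone internal standard, then liquid–liquid extraction. Estrone quantified by LC–MS/MS as % of control. Single concentration, mean of duplicates.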

[2] = biological target: T1, Aromatase; assay: Inhibition of human aromatase using androstenedione as substrate assessed as estrone formation at 10 uM after 30 mins by LC-MS/MS analysis; in short: as §1

Work on `O=Cc1ccc(O)cc1O` yielded an activity at 10 µM [1] of 91.7%.

`O=C1c2ccc(O)cc2O[C@H](c2ccc(O)c(O)c2)[C@H]1O` (relative stereo) [FUSTIN] gave an activity at 10 µM [1] of 110%.

Work on `O=C(O)c1ccc(O)cc1O` [2,4-DIHYDROXYBENZOIC ACID] yielded an activity at 10 µM [1] of 93.9%.

`O=C1c2c(O)cc(O)cc2O[C@H](c2ccc(O)c(O)c2)[C@H]1O` [(+)-TAXIFOLIN] was tested, and the activity at 10 µM [1] was 90.7%.

`O=C(/C=C/c1ccc(O)c(O)c1)c1ccc(O)cc1O` [BUTEIN] showed an activity at 10 µM [1] of 87.5%.

With `O=c1c(O)c(-c2ccc(O)c(O)c2)oc2cc(O)ccc12` [FISETIN] the activity at 10 µM [1] was 117%.

With `C[C@]12CCC(=O)C(O)=C1CC[C@@H]1[C@@H]2CC[C@]2(C)C(=O)CC[C@@H]12` [FORMESTANE] the IC50 [2] was 470 nM, the “inhibition (INH)” value ([2]; human, 0.5 h, 10 µM) was “Dose-dependent effect” and the activity at 10 µM [1] was 5.1%.

Work on `O=C(O)c1cc(O)c(O)c(O)c1` [GALLIC ACID] yielded an activity at 10 µM [1] of 112%.

`O=C1c2ccc(O)cc2O[C@H](c2ccc(O)cc2)[C@H]1O` [GARBANZOL] gave an activity at 10 µM [1] of 99.3%.

In the case of `O=C(O)c1ccc(O)cc1` [PARABEN], the activity at 10 µM [1] is reported as 91.8%.

Work on `O=C(O)c1ccc(O)c(O)c1` [PROTOCATECHUIC ACID] yielded an activity at 10 µM [1] of 83.5%.

For `O=c1c(O)c(-c2ccc(O)c(O)c2)oc2cc(O)cc(O)c12` [QUERCETIN], the activity at 10 µM [1] was 96%.

For `O=c1c(O)c(-c2ccc(O)cc2)oc2cc(O)ccc12` [RESOKAEMPFEROL], the activity at 10 µM [1] was 102%.

For `Oc1cccc(O)c1` [RESORCINOL], the activity at 10 µM [1] was 91.8%.

`O=C1/C(=C/c2ccc(O)c(O)c2)Oc2cc(O)ccc21` [SULFURETIN] was tested, and the activity at 10 µM [1] was 99%.
